Sampled rows, rich in hits. Any-hit rate of the full collection: about 2.8%.
PAFAH1B2 FP inh: PAFAH1B2 enzyme inhibitors, primary screen, biochemical, fluorescence polarization, human; Platelet-activating factor acetylhydrolase IB subunit alpha2 (Homo sapiens), P68402; recombinant PAFAH1B2, FP-rhodamine activity probe; inhibition, % at 3.39 µM; 340,000 tested, 1.2% active;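 active = inhibition above the mean of all tested compounds plus 3 SD, cut at about 24% in these data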;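 also: 0% = enzyme with DMSO and 100% = wells lacking PAFAH1B2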
PAFAH2 inh: PAFAH2 enzyme inhibitors, primary screen, biochemical, fluorescence polarization, human. 340,000 tested, 0.99% active. recombinant PAFAH2, FP-rhodamine activity probe. AID 492956, 2010. inhibition, % at 3.39 µM;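 active = inhibition above the mean over all tested compounds plus 3 SD, cut at about 30% in these data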;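 also: inhibitors block probe labeling of enzyme so polarization drops; 0% = enzyme with DMSO and 100% = wells lacking PAFAH2 protein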
HTRA1 inh: HTRA1 serine protease inhibitors, primary screen, biochemical, fluorescence polarization, HTS. Q92743. recombinant HTRA1, FP-rhodamine activity-based probe. inhibition, % at 5.96 µM. 340,000 tested, 0.5% active; in the data active = inhibition above about 36%;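 also: 0% = enzyme with DMSO and 100% = wells lacking enzyme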
pPAFAH FP inh: pPAFAH enzyme inhibitors, primary screen, biochemical, fluorescence polarization, human; Platelet-activating factor acetylhydrolase (Homo sapiens), Q13093; recombinant pPAFAH, FP-rhodamine probe fluorescence polarization; inhibition, % at 3.39 µM; 330,000 tested, 1.5% active; AID 463082, 2010;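 active = inhibition above the mean inhibition across the screen plus 3 SD, cut at about 25% in these data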;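 also: inhibitors block binding of the rhodamine activity-based probe so polarization drops; 0% = enzyme with DMSO and 100% = wells lacking pPAFAH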
Target sequence (Q13093 whole entry, looked up): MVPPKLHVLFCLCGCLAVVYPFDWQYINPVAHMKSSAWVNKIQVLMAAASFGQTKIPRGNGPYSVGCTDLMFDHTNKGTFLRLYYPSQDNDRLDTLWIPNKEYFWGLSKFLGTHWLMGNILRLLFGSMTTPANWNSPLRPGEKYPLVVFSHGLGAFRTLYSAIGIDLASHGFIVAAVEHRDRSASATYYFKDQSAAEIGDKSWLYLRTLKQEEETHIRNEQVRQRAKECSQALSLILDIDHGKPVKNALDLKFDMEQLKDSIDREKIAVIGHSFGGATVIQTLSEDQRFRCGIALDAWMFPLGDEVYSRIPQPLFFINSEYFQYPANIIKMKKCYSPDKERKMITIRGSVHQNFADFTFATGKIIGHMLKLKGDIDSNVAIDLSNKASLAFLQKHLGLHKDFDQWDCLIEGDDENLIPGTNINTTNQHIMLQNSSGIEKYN
ABHD4 inh: ABHD4 inhibitors, primary screen, biochemical, fluorescence polarization, mouse. (Lyso)-N-acylphosphatidylethanolamine lipase (Mus musculus), Q8VD66. purified mABHD4, FP-Rh probe fluorescence polarization. inhibition, % at 8.92 µM. 370,000 tested, 0.54% active. AID 720543, 2013;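 active = inhibition exceeding the mean over every tested compound plus 3 SD, cut at about 30% in these data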;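 also: 0% = plate median of compound wells and 100% = S159A mutant with DMSO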
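assay system = mABHD4 protein | compound dosing = single nominal dose of 8.92 µM, 0.89% DMSO final | read-out basis = percent inhibition of probe binding, normalized to plate controls | schedule = Enzyme–compound pre-incubation 45 min, then probe 60 min, both 25 °C | detection = fluorescence polarization, excitation 525 nm, emission 598 nm, BODIPY TMR filters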
PAFAH1B3 FP inh: PAFAH1B3 enzyme inhibitors, primary screen, biochemical, fluorescence polarization, human; Platelet-activating factor acetylhydrolase IB subunit alpha1 (Homo sapiens), Q15102; recombinant PAFAH1B3, FP-rhodamine probe; inhibition, % at 3.39 µM; 340,000 tested, 0.28% active;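 active = inhibition above the screen-wide average of all tested compounds plus 3 SD, cut at about 25% in these data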;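 also: 0% = enzyme with DMSO only and 100% = wells lacking PAFAH1B3 protein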
ABHD4 confirm: ABHD4 inhibitors, retest, confirmation, biochemical, fluorescence polarization, mouse. 1,800 tested, 55% active. shares compounds with ABHD4 inh. purified mABHD4, FP-Rh probe fluorescence polarization. inhibition, % at 8.92 µM;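 active = mean inhibition across replicates above the hit cutoff set in the primary screen, cut at about 30% in these data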;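 also: 0% = wild-type ABHD4 with DMSO and 100% = catalytically dead S159A mutant with DMSO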
Starred values were filed as active, the others as inactive; . = no result given.

SMILES	PAFAH1B2 FP inh	PAFAH2 inh	HTRA1 inh	pPAFAH FP inh	ABHD4 inh	PAFAH1B3 FP inh	ABHD4 confirm
COc1ccc2c(c1)Sc1ccc(Cl)cc1N2	.	.	.	.	34*	.	34*
CNC(=O)c1cc(C(=O)c2ccccc2Br)c[nH]1	7	15	2	0	7	11	.
CCCOc1cccc(OCC(=O)Nc2nc3ccccc3[nH]2)c1	1	4	-6	-9	31*	0	26
N#Cc1c(NC(=O)c2cccc(S(=O)(=O)Nc3ccc(C(=O)O)cc3)c2)sc2c1CCCC2	16	10	-2	14	36*	7	30*
O=C(CN1C(=O)/C(=C2/SC(=S)N(CCS(=O)(=O)O)C2=O)c2ccccc21)Nc1cccc(C(F)(F)F)c1	-2	-6	-4	3	85*	3	93*
CC(C)(O)C#Cc1ccc(CN2CCN(Cc3ccsc3)C(CCO)C2)s1 (stereo unspecified)	4	-6	5	-3	93*	3	-3
COc1ccc(-n2c(SCC(=O)NNC(=S)Nc3ccc(C)cc3)nnc2-c2ccccc2)cc1	.	.	.	.	6	.	.
C/C(=N/Nc1ccc([N+](=O)[O-])cc1)c1ccc(C)cc1C	3	2	-19	10	5	11	.
NNc1nc2c(F)cccc2s1	3	0	24	3	77*	2	32*
Cc1ccc(C(=O)Nc2nc3ccccc3[nH]2)cc1	7	-11	-4	1	30*	-6	21
Cc1cc2cc(CNC(=O)C(C)Oc3ccccc3)ccc2n1C (stereo unspecified)	2	4	30	7	34*	7	15
O=C(COC(=O)c1cccc(S(=O)(=O)N2CCc3ccccc3C2)c1)NCc1ccco1	10	-1	-4	23	-4	1	.
NS(=O)(=O)c1ccc(CCNC(=O)CN2C(=O)NC(c3ccccc3)(c3ccccc3)C2=O)cc1	-1	-7	0	1	49*	7	21
COc1ccc(CN(CCN2CCOCC2)C(=O)c2cc(Cl)ccc2F)cc1OC	.	.	.	.	0	.	.
Cc1cccc(N(CC(=O)NCc2ccc3c(c2)OCO3)C(=O)CCC(=O)Nc2ccccn2)c1	9	6	3	0	40*	2	-7
COC(=O)[C@]12C[C@H](CC(=O)N3CCCC3)C(=O)N(Cc3ccco3)C1=C[C@H](C(C)C)O[C@@H]2C1CC1	.	.	.	.	4	.	.
CCOc1ccc(-n2c(SCC(=O)Nc3ccc(S(=O)(=O)Nc4nccs4)cc3)nnc2-c2ccccc2)cc1	.	.	.	.	-54	.	.
Cc1cc(C)c(-c2cc(NC(=O)COC(=O)c3ccc(NC(=O)CC#N)cc3)n(-c3ccccc3)n2)cc1C	-30	-30	-52	11	-82	-59	.
Cc1cc(C)cc(N(CC(=O)NC2CCC(C)CC2)S(=O)(=O)c2ccc(Cl)s2)c1 (stereo unspecified)	.	.	.	.	8	.	.
CC(=O)Nc1ccc(S(=O)(=O)Nc2cccc3[nH]ncc23)cc1	-2	2	-2	10	2	9	.
CC(C)(C)c1ccc(C(=O)N/C(=C\c2cccc([N+](=O)[O-])c2)C(=O)Nc2cccc(C(=O)O)c2)cc1	11	4	-27	14	33*	12	31*
CCN(C)C(=O)CNc1nnnn1-c1ccccc1	.	.	.	.	0	.	.
C=C(C)C(=O)Oc1ccc(N=Nc2ccc(C)cc2)ccc1=O	.	.	.	.	50*	.	59*
Cc1ccc(S(=O)(=O)c2c(C)cc(C)nc2Cl)c(C)c1	1	-2	-5	6	-6	6	.
CN1c2ccsc2/C(=N/Nc2ccccc2)CS1(=O)=O	1	9	33	9	32*	6	5
SMILES	PAFAH1B2 FP inh	PAFAH2 inh	HTRA1 inh	pPAFAH FP inh	ABHD4 inh	PAFAH1B3 FP inh	ABHD4 confirm
CNC(=S)N/N=C/c1cc(Br)cc(Br)c1O	13	28	34	4	31*	14	27
CCOC(=O)N1CCN(C(=O)C[C@H]2C(=O)N(Cc3ccc(OC)cc3)C3=CCCC[C@@]32C(=O)OCC)CC1	.	.	.	.	-7	.	.
COc1ccc(-c2nn(-c3ccccc3)cc2C2CC(c3cccs3)=NN2C(=O)CCCC(=O)O)cc1 (stereo unspecified)	3	-13	-3	7	7	6	.
Oc1ccc2ccccc2c1N=Nc1ccccc1F	9	-8	7	6	5	-2	.
O=[N+]([O-])c1cccc(/C=N/Nc2nc(NCc3ccccc3)nc(N3CCOCC3)n2)c1	4	-3	1	-1	47*	4	-10
O=C(O)c1ccc2c(c1)C(=O)N(c1ccc(Nc3ccccc3)cc1)C2=O	4	6	13	.	31*	0	18
CC(=O)N[C@@H]1C[C@@H]2O[C@@H](CO)CC[C@@H]2O[C@@H]1CCc1ccc(C#CC2(O)CCCC2)cc1	.	.	.	.	-2	.	.
CC[C@@H](C)[C@@H]1CN([C@@H](CN2CCC[C@H]2CN2C(N)=NC[C@H]2CC(C)C)C(C)C)C(=N)N1CCc1ccc(Cl)c(Cl)c1	2	10	9	-3	35*	5	46*
O[C@@H](Cc1ccccc1)[C@@H](/C=C/c1ccccc1)NCCc1ccccc1	.	.	.	.	19	.	.
O=S1(=O)C=CCN1Cc1cn(Cc2ccc(F)cc2)nn1	.	.	.	.	0	.	.
O=C(CN1CCCC(O)C1)N1c2ccccc2Sc2ccc(C(F)(F)F)cc21 (stereo unspecified)	6	0	-5	7	-6	-4	.
Cc1cc2c(NC(=O)Nc3ccc(C(F)(F)F)cc3)cccc2nn1	-14	-24	35	10	109*	-29	-101
COc1ccc(/C=N/NC(=O)c2nn(-c3ccc(Cl)cc3)c(=O)c3c(N)scc23)cc1	10	5	22	22	30*	8	17
Cc1cc(-c2n[nH]c(=S)n2CC(C)C)cs1	10	-8	-2	1	32*	5	-6
C=C1CCC2C(C)(C)CCC[C@]2(C)[C@H]1CC1=C(O)C(=O)C(CO)=CC1=O (stereo partly specified)	.	.	.	.	39*	.	71*
CCOc1cc(N2CCOCC2)c(OCC)cc1NC(=O)CN1CCc2ccccc2C1	3	12	5	7	31*	2	15
c1ccc(-c2nc(-c3ccccn3)nc(-c3ccccn3)n2)nc1	7	11	2	0	35*	10	47*

High-throughput results from PubChem.
